Assay results: publication PMC12690059 (Dose-Response, 2025)
Like-named read-outs stand apart in the source and are kept apart here.

Legend:
[1] = test system: Nrf2/HO-1 and Casp-3 pathways; assay: In vivo mechanistic validation using pathway inhibitors; design: species or system Sprague-Dawley (SD) rats; details: for Effect on P.indicus-induced reduction in serum cTn-T: ML385 30 mg/kg or Z-DEVD-FMK 1 mg/kg i.p. before P. indicus 54 mg/kg + ISO; for Intrinsic cardiotoxicity of inhibitor: control experiments
Outline: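 Rats (n = 8/group) received the test extract at 54 mg/kg p.o. on days 1-14 and ISO 85 mg/kg s.c. on days 7-14. An Nrf2 inhibitor (30 mg/kg) or a caspase-3 inhibitor (1 mg/kg) was given i.p. 30 min before each gavage; an ISO + vehicle group was included. Inhibition was checked by myocardial HO-1/cleaved caspase-3 western blot. Myocardial SOD and MDA (homogenate, ELISA) and serum cTn-T were measured.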

[2] = assay type: in vivo, Sprague-Dawley rats
Outline: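 Healthy SD rats (n = 6) received a single oral dose of extract at 54 mg/kg. Tail-vein blood (0.3 mL) was taken at 0, 0.25, 0.5, 1, 2, 4, 8, 12 and 24 h; plasma was stored at −80°C. Marker compounds were measured by validated HPLC-DAD (C18, 35°C, 0.1% formic acid water/methanol gradient).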

[3] = test system: Nrf2; assay: Western blot of myocardial Nrf2; assay type: in vivo, Sprague-Dawley (SD) rats; details: propranolol 30 mg/kg oral 14 days; ISO rats; Control = 1.00
[4] = test system: Bax; assay: Western blot of myocardial Bax; assay type: in vivo, Sprague-Dawley (SD) rats; details: propranolol 30 mg/kg oral 14 days; ISO rats; Control = 1.00
[5] = test system: ISO-induced myocardial ischemia; assay: Cardiac index; assay type: in vivo, Sprague-Dawley (SD) rats; details: propranolol 30 mg/kg oral 14 days; vs ISO
Outline: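 Male SD rats (200 ± 20 g, n = 10/group) received oral gavage daily for 14 days, with ISO 85 mg/kg s.c. on days 7-14, 30 min post-gavage. After ECG, hearts were excised, rinsed in pre-cooled saline, blotted dry and weighed. Cardiac index = heart weight/body weight, in mg/g.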

[6] = test system: ISO-induced myocardial ischemia; assay: ECG monitoring; assay type: in vivo, Sprague-Dawley (SD) rats; details: propranolol 30 mg/kg oral 14 days
Outline: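 Male SD rats (n = 10/group) were dosed orally for 14 days, with ISO 85 mg/kg s.c. on days 7-14. Twenty-four hours after the last ISO, rats were anesthetized with 2% pentobarbital sodium (30 mg/kg i.p.) and fixed supine. Lead II ECG was recorded for 60 min for ST-segment and T-wave changes, QRS duration and VPB incidence.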

[7] = test system: ISO-induced myocardial ischemia; assay: H&E histopathological score of myocardial tissue; assay type: in vivo, Sprague-Dawley (SD) rats; details: propranolol 30 mg/kg oral 14 days; ISO rats
Outline: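 ISO model: SD rats, 14-day oral pretreatment, ISO 85 mg/kg s.c. on days 7-14. Hearts were fixed in 4% paraformaldehyde for 24 h, paraffin-embedded and cut at 4 μm. Sections were H&E-stained and examined by light microscopy for myocardial damage. Final scores were consensus evaluations.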

[8] = test system: Cleaved caspase-3; assay: Western blot of myocardial cleaved caspase-3; assay type: in vivo, Sprague-Dawley (SD) rats; details: propranolol 30 mg/kg oral 14 days; ISO rats; Control = 1.00
[9] = test system: ISO-induced myocardial ischemia; assay: Masson's trichrome staining, myocardial fibrotic area; assay type: in vivo, Sprague-Dawley (SD) rats; details: propranolol 30 mg/kg oral 14 days; ISO rats
Outline: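 ISO model: SD rats, 14-day oral pretreatment, ISO 85 mg/kg s.c. on days 7-14. Paraffin heart sections (4 μm) were deparaffinized and stained with Weigert's iron hematoxylin, then Biebrich scarlet-acid fuchsin, phosphomolybdic-phosphotungstic acid and aniline blue; collagen stains blue. Images were taken at 200x. Fibrosis was expressed as collagen-positive area as a percentage of total myocardial area.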

[10] = test system: HO-1; assay: Western blot of myocardial HO-1; assay type: in vivo, Sprague-Dawley (SD) rats; details: propranolol 30 mg/kg oral 14 days; ISO rats; Control = 1.00
[11] = test system: Bcl-2; assay: Western blot of myocardial Bcl-2; assay type: in vivo, Sprague-Dawley (SD) rats; details: propranolol 30 mg/kg oral 14 days; ISO rats; Control = 1.00
[12] = Sprague-Dawley, rat, plasma, po, 54 mg/kg
[13] = rat plasma, single oral P. indicus extract 54 mg/kg, n = 6

SMILES: Cc1ccccc1C(=O)N1CCc2cc(-c3nc(NC(=O)Cc4ccc5c(c4)OCO5)sc3C)ccc21 [ML385]
- Effect on P.indicus's antioxidant effect (SOD activity, MDA content) ([1]; ML385 30 mg/kg i.p. before P. indicus 54 mg/kg + ISO): nullified P.indicus’s antioxidant effect
- Effect on P.indicus-induced reduction in serum cTn-T [1]: attenuated the P.indicus-induced reduction in serum cTn-T
- Intrinsic cardiotoxicity of inhibitor [1]: ruled out intrinsic cardiotoxicity

SMILES: O=c1c(O[C@@H]2O[C@H](CO)[C@@H](O)[C@H](O)[C@H]2O)c(-c2ccc(O)c(O)c2)oc2cc(O)cc(O)c12 [Quercetin-3-O-glucoside]
- AUC(0-t) [2, 12]: 5950 ± 720 ng·h/mL
- Cmax [2, 12]: 1280 ± 150 ng/mL
- half-life [2, 12]: 3.2 ± 0.4 h
- Tmax [2, 13]: 0.50 ± 0.12 h

SMILES: COC(=O)CC[C@H](NC(=O)[C@H](CC(=O)OC)NC(=O)OCc1ccccc1)C(=O)N[C@H](C(=O)N[C@@H](CC(=O)OC)C(=O)CF)C(C)C [Z-DEVD-FMK]
- Effect on P.indicus-induced reduction in serum cTn-T [1]: attenuated the P.indicus-induced reduction in serum cTn-T
- Effect on P.indicus suppression of cleaved caspase-3 (western blot) ([1]; Z-DEVD-FMK 1 mg/kg i.p. 30 min before each P. indicus gavage (54 mg/kg) + ISO): reversed the suppression of cleaved caspase-3
- Effect on P.indicus's anti-apoptotic action ([1]; Z-DEVD-FMK 1 mg/kg i.p. before P. indicus 54 mg/kg + ISO): selectively blocked its anti-apoptotic action
- Intrinsic cardiotoxicity of inhibitor [1]: ruled out intrinsic cardiotoxicity

SMILES: CCCCC/C=C\C/C=C\CCCCCCCC(=O)O [Linoleic acid]
- AUC(0-t) [2, 12]: 7210 ± 950 ng·h/mL
- Cmax [2, 12]: 2450 ± 300 ng/mL
- Tmax [2, 12]: 0.25 ± 0.08 h
- half-life [2, 12]: 1.8 ± 0.2 h

SMILES: CC(C)NCC(O)COc1cccc2ccccc12 (stereo not drawn) [propranolol]
- Relative expression of protein Nrf2 [3]: 2.55 ± 0.21
- Relative expression of protein Bax [4]: 1.74 ± 0.36
- ISO-induced increase of cardiac index (heart weight/body weight ratio) [5]: significantly attenuated
- ST-segment elevation ([6]; ISO 85 mg/kg s.c. days 7-14): 0.024 ± 0.033 mV
- QRS duration ([6]; ISO rats): 0.041 ± 0.002 s
- Ventricular premature beats (VPBs) ([6]; ISO rats): 1.2 ± 0.3 beats/60 min
- Pathological score (H&E) vs ISO group [7]: significantly lower
- Relative expression of protein Cleaved caspase-3 [8]: 2.48 ± 0.63
- Fibrotic area (Masson's trichrome) [9]: 11.2 ± 2.1%
- Relative expression of protein HO-1 [10]: 3.80 ± 0.64
- Relative expression of protein Bcl-2 [11]: 0.63 ± 0.08

SMILES: COc1cc(/C=C/C(=O)O)ccc1O [Ferulic acid]
- AUC0-24h [2, 13]: 3420 ± 510 ng·h/mL
- Cmax [2, 13]: 850 ± 110 ng/mL
- Tmax [2, 13]: 0.52 ± 0.15 h
- t1/2 [2, 13]: 2.8 ± 0.3 h
